TAAR1 antagonist – human TAAR1 antagonism; CHO RD-HGA16 TAAR1, Fluo-8 calcium fluorescence, antagonist; Q96RJ0; 360,000 compounds, 1.5% hits; inhibition, % at 3 µM;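 active means inhibition above a per-plate cutoff, the mean inhibition of test compounds on that plate plus 3 SD, cut at about 49% in these data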;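 further: 0% = DMSO plus EC80 beta-PEA response and 100% = DMSO alone without agonist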
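Assay system: CHO-derived RD-HGA16 cells stably expressing human TAAR1 plus Gα16. Timing: 140 s kinetic read after compound, 140 s after agonist. Technique: kinetic Fluo-8 calcium fluorescence measurement. Measure: % inhibition of agonist calcium response.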
B2AR ag – human beta-2 adrenergic receptor agonism by FAP; P07550; Am2.2-beta2AR cells, FAP receptor internalization, flow cytometry; response, % (no concentration beside the values); 340,000 compounds, 0.43% hits; AID 504454;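 active means response above a set limit, near 3 SD of response in nonfluorescent compounds, cut at about 42% in these data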
HTR2A ag – agonists of mouse serotonin 5-HT2A receptor (HTR2A); P35363; CHO-K1 mHTR2A beta-arrestin complementation, luminescence; percent of 30 µM serotonin response; activation, % at 7.6 µM; 360,000 compounds, 0.66% hits;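 active means activation above a run cutoff, the mean activation of all tested compounds plus 3 SD, cut at about 14% in these data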;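 further: 0% = plate median of compound wells and 100% = 30 µM serotonin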
TAAR1 ag – human TAAR1 agonism | 360,000 compounds, 0.99% hits | activation, % at 3 µM | Q96RJ0 | CHO RD-HGA16 TAAR1, Fluo-8 calcium fluorescence; vehicle wells 0%, saturating PEA agonist 100%;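 active means activation above the mean activation of all test compounds in the run plus 3 SD, cut at about 38% in these data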
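Assay system – CHO-derived RD-HGA16 cells with stable Gα16 and human TAAR1 · Compound dosing – one-point dosing at 3 µM (nominal) · Incubation – 17-24 h seeding, 75 min 37 °C dye, 30 min RT · Measured by – kinetic Fluo-8 calcium fluorescence · Control set – DMSO vehicle as 0%, PEA at EC100 as 100% · Repeats – single well for each compound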
MC4R antag cAMP – antagonists of human melanocortin 4 receptor (MC4R); MC4R-expressing cells, MTII-stimulated cAMP, LANCE TR-FRET; 360,000 compounds, 0.48% hits; P32245; AID 540295; inhibition, % at 6.5 µM;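 active means inhibition above its plate's cutoff, the mean of tested wells on that plate plus 3 SD, cut at about 29% in these data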;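 further: 0% = Melanotan II alone and 100% = Melanotan II plus saturating MCL0020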
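Test system: U2OS cells stably expressing human melanocortin 4 receptor (MC4R); also added: Melanotan II challenge; compound: 6.5 µM single dose; timing: 30-min compound preincubation, 1-h Melanotan II challenge, 1-h detection, room temperature; signal: Eu-cAMP/anti-cAMP TR-FRET, emission 671 nm; repeats: one well per compound, no replicates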
MC4R barr agon – human MC4R agonism via beta-arrestin. 360,000 compounds, 0.98% hits. activation, % at 8.9 µM. U2OS MC4R beta-arrestin complementation, luminescence; percent of melanotan II response, DMSO zero. AID 540308;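 active means activation above a per-plate cutoff, the mean activation of sample wells on that plate plus 3 SD, cut at about 8% in these data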
MC4R barr ag – human MC4R beta-arrestin agonism confirmation; shares compounds with MC4R barr agon; U2OS MC4R beta-arrestin recruitment, luminescence; scaled DMSO 0%, Melanotan II 100%; activation, % at 8.9 µM; 2,400 compounds, 31% hits; AID 602192;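 active means mean activation across replicates above the hit cutoff set in the earlier primary screen, cut at about 8% in these data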
MOR-DOR barr ag – activates mu-delta opioid heterodimer, MC4R agonist counter-screen; 2,400 compounds, 5.8% hits; U2OS PathHunter beta-arrestin, beta-gal luminescence; percent of deltorphin B response, DMSO zero; shares compounds with MC4R barr agon; activation, % at 9.2 µM; AID 602194;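 active means mean activation across replicates exceeds the hit threshold derived in the earlier primary screen, cut at about 18% in these data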;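 further: 100% = deltorphin B at 0.9 µM final and 0% = DMSO alone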
Target sequence (P35372 whole entry, looked up): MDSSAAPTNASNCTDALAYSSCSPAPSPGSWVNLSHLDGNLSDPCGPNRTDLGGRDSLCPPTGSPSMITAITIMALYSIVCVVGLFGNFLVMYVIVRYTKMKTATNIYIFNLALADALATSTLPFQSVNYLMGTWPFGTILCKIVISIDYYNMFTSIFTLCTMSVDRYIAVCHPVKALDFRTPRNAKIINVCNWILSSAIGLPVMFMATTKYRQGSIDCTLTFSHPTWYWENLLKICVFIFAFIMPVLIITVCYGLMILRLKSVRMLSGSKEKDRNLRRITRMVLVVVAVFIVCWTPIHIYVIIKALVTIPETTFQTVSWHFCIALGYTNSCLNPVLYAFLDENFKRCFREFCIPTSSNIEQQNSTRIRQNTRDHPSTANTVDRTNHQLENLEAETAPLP
Target sequence (P41143 whole entry, looked up): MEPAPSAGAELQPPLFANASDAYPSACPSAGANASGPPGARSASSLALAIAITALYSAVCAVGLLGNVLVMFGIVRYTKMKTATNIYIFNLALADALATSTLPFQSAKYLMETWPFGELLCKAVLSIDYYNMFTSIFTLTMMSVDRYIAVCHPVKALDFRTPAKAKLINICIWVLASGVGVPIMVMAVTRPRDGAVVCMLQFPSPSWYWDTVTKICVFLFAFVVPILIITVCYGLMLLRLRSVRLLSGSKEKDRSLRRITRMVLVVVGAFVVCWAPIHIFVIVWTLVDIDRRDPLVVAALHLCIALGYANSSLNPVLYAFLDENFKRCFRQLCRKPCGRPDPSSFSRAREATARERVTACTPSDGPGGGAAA
Active calls of the source: *; · = not tested or not shown. This is a sample that favours compounds with a hit; in the whole collection about 4.3% have one here.

SMILES	TAAR1 antagonist	B2AR ag	HTR2A ag	TAAR1 ag	MC4R antag cAMP	MC4R barr agon	MC4R barr ag	MOR-DOR barr ag
CCCN1CCCCC(NC(=O)c2ccc(F)c(F)c2)C1=O (centres undefined)	-21.1	·	·	0.2	·	·	·	·
O=C1N2CCCCC1(Sc1ccccc1)CCC2 (centres undefined)	2.7	·	0.8	-0.1	·	·	·	·
Cc1cc(C)cc(NC(=O)Nc2ccc(NC(=O)c3ccccc3O)cc2)c1	29.2	6.5	0.2	5.6	18.1	15.8*	6.3	13.0
Cc1ccc(NCc2cccc(B(O)O)c2)cc1	4.0	2.7	3.0	1.6	-12.0	0.5	·	·
O=C(COc1ccc2ccccc2c1Br)Nc1ncn[nH]1	·	2.5	-0.1	·	12.3	13.1*	0.7	1.5
Cc1sc2nc(SCC(=O)NCc3ccco3)n(CCc3ccccc3)c(=O)c2c1C	10.3	-5.3	0.4	-0.2	4.3	47.8*	0.0	37.6*
O=C(Nc1ccc(Cl)c(Cl)c1)c1csc(-c2ccccc2)n1	-3.6	10.3	2.5	5.0	3.6	19.8*	6.2	3.3
Cc1csc(=O)n1CC(=O)OC(C)C(=O)Nc1ccc(N(C)C)cc1 (centres undefined)	8.4	6.5	-14.3	0.4	5.9	-0.8	·	·
CC1=C(C(=O)N2CCCCCC2)CC(CC(=O)NCCN2CCOCC2)C(=O)N1CCC1=CCCCC1 (centres undefined)	-3.9	·	-1.7	3.0	·	·	·	·
CCc1ccc(/C=C/C(=O)c2cc(Br)ccc(=O)c2O)cc1	31.6	21.4	-2.2	27.0	-1.0	1.5	·	·
COc1cccc(CN(Cc2ccccc2F)S(=O)(=O)c2ccc(S(=O)(=O)NCc3ccccc3)cc2)c1	33.9	2.4	-1.9	4.3	-0.9	21.6*	8.0	9.5
O=C(COC(=O)c1cc2ccccc2cc1O)Nc1ccccc1F	25.0	5.3	3.6	26.2	1.3	12.9*	1.7	3.4
CC(=O)NC(c1cccc(F)c1)c1nc(-c2ccoc2)cs1 (centres undefined)	-10.2	·	-2.8	1.6	-5.2	1.6	·	·
O=C(NNC(=O)c1ccc(Br)o1)c1csc(N2CCOCC2)n1	-7.8	-7.3	6.7	4.7	7.6	-0.1	·	·
Cn1c(=O)c2cc(NC(=O)CCc3ccc4c(c3)OCO4)ccc2n1Cc1ccc(F)cc1	-1.6	·	-2.7	10.2	8.0	-1.6	·	·
CC(=O)Nc1ccc(NC(=O)c2cc(-c3ccc(C)c(C)c3O)n[nH]2)cc1	15.9	10.5	-0.4	3.9	-3.6	9.7*	4.2	2.3
Cc1ccccc1Oc1ccc2c(c1)[C@@H]1C[C@H](N(C)C(=S)Nc3ccc(F)cc3)[C@H]([C@H](C)O)C(=O)N1CC2	-44.9	·	-0.9	18.3	10.0	1.9	·	·
C=CCN=C1NC(c2ccccc2C(F)(F)F)C(C(=O)OC)=C(C)N1Cc1ccc(C(F)(F)F)cc1 (centres undefined)	-3.1	·	·	2.7	·	·	·	·
O=c1c2cc(Cl)ccc2[nH]c(=S)n1Cc1cccs1	25.5	-25.1	1.2	5.8	-0.4	10.0*	-0.3	3.5
O=C(c1ccc(Cl)cc1)N1CCc2c([nH]c3ccccc23)C1C(F)(F)F (centres undefined)	-19.5	28.6	4.6	-0.6	17.5	9.8*	1.3	8.1
COc1cc(OC)c(C(=O)N/N=C/c2ccoc2)cc1OC	-2.3	-23.0	2.5	0.5	6.0	-0.2	·	·
O=C1[C@H]2[C@H](C=CC[C@H]2C(=O)N2CCN(c3ccccc3)CC2)CCN1Cc1ccccc1	12.8	5.3	-2.6	5.2	1.5	-0.3	·	·
CCCCOc1ccc(/C=N/NC(=O)c2nnn(-c3nonc3N)c2C)cc1	2.9	-0.1	-3.8	3.8	5.1	-1.1	·	·
COc1ccc(C2SCCN2C(=S)Nc2ccc(F)cc2)cc1 (centres undefined)	9.7	-1.0	0.6	14.2	18.3	-0.9	·	·
Cn1c(=O)c2cc(NC(=O)CCc3cccc(Cl)c3)ccc2n1Cc1cccc(C(F)(F)F)c1	2.8	·	2.5	4.6	-4.6	14.2*	-1.8	4.2
SMILES	TAAR1 antagonist	B2AR ag	HTR2A ag	TAAR1 ag	MC4R antag cAMP	MC4R barr agon	MC4R barr ag	MOR-DOR barr ag
Nc1ccc(-n2c(N)c(C(=O)NCc3ccc4c(c3)OCO4)c3nc4ccccc4nc32)cc1	7.7	2.6	2.0	6.3	5.8	12.7*	0.9	3.8
COc1ccc(OC)c(NC(=S)NC(=O)c2ccc(Br)o2)c1	-12.1	-3.8	1.8	0.5	11.8	10.6*	3.1	19.2*
CC(C)(C)c1nnc(NS(=O)(=O)c2cc(Cl)ccc2Cl)s1	-24.8	-8.3	3.4	-0.3	1.1	0.6	·	·
COCCOC(=O)N1CCCCC1c1cc(C(=O)Nc2cccc3c2CCCC3)no1 (centres undefined)	-11.0	·	-3.9	6.2	1.8	-1.6	·	·
COc1ccc(Cl)cc1NC(=O)c1c(-c2ccccc2)noc1C	-4.0	-6.3	2.9	-0.7	-0.6	27.5*	-0.1	3.5
Cc1ccc(CNC(=S)Nc2ccc(C)c([N+](=O)[O-])c2)cc1	23.8	-2.7	-0.5	26.4	1.6	13.0*	-0.3	7.4
COc1ccc(OCC(=O)N2CCN(S(=O)(=O)c3ccccc3[N+](=O)[O-])CC2)cc1	3.1	-0.6	-1.1	3.6	7.8	-2.8	·	·
Cc1ccc(-c2nnc(-c3ccc4ccccc4c3)o2)cc1	-1.6	-11.7	-1.5	-1.0	3.0	10.2*	-3.7	1.1
CCN(CC)CCOc1ccc2c(c1)C(=NO)c1cc(OCCN(CC)CC)ccc1-2	-1.6	15.5	-0.8	2.0	-8.9	-1.3	·	·
Cc1nc2c(-c3ccc(F)cc3)c(C)nn2c(C)c1CCC(=O)Nc1ccccc1F	-14.7	-4.5	2.7	-1.4	2.1	12.9*	-1.9	4.3
Fc1ccc(NC(=S)N/N=C/c2ccc(F)c(F)c2)cc1	-19.0	3.8	-1.5	-1.8	3.6	0.5	·	·
CCOC(=O)c1c(NC(=O)CN2CCCc3ccccc32)sc(C(C)=O)c1C	-2.6	-1.9	2.8	-0.9	4.3	23.0*	2.3	2.3
Cc1ccc(C)c(C(=O)COC(=O)c2n[nH]c3ccccc23)c1	40.7	6.5	5.0	1.0	-13.9	16.4*	16.1*	8.5
C[C@@H]1CN([C@@H](C)CO)C(=O)c2cc(NS(C)(=O)=O)ccc2O[C@@H](C)CCCCO[C@H]1CN(C)Cc1ccc2c(c1)OCO2	-3.4	·	2.4	1.1	7.2	-2.1	·	·
